{"source": "ChEMBL document CHEMBL4024793", "about": "“Development of Stem-Cell-Mobilizing Agents Targeting CXCR4 Receptor for Peripheral Blood Stem Cell Transplantation and Beyond” (J Med Chem, 2018)", "key": {"[1]": {"assay": "Acute toxicity in sc dosed C57BL/6 mouse assessed as maximum tolerated dose by measuring mortality", "assay_type": "organism-based", "settings": "in vivo; call rule not given here", "method_in_brief": "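Male C57BL/6 or ICR mice (n = 3/group) dosed subcutaneously with escalating doses, low to high; MTD taken as highest dose giving zero mortality (0/3).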"}, "[2]": {"biological_target": "Voltage-dependent N-type calcium channel subunit alpha-1B (Rattus norvegicus) (UniProt Q02294)", "sequence (Q02294 whole entry, looked up)": "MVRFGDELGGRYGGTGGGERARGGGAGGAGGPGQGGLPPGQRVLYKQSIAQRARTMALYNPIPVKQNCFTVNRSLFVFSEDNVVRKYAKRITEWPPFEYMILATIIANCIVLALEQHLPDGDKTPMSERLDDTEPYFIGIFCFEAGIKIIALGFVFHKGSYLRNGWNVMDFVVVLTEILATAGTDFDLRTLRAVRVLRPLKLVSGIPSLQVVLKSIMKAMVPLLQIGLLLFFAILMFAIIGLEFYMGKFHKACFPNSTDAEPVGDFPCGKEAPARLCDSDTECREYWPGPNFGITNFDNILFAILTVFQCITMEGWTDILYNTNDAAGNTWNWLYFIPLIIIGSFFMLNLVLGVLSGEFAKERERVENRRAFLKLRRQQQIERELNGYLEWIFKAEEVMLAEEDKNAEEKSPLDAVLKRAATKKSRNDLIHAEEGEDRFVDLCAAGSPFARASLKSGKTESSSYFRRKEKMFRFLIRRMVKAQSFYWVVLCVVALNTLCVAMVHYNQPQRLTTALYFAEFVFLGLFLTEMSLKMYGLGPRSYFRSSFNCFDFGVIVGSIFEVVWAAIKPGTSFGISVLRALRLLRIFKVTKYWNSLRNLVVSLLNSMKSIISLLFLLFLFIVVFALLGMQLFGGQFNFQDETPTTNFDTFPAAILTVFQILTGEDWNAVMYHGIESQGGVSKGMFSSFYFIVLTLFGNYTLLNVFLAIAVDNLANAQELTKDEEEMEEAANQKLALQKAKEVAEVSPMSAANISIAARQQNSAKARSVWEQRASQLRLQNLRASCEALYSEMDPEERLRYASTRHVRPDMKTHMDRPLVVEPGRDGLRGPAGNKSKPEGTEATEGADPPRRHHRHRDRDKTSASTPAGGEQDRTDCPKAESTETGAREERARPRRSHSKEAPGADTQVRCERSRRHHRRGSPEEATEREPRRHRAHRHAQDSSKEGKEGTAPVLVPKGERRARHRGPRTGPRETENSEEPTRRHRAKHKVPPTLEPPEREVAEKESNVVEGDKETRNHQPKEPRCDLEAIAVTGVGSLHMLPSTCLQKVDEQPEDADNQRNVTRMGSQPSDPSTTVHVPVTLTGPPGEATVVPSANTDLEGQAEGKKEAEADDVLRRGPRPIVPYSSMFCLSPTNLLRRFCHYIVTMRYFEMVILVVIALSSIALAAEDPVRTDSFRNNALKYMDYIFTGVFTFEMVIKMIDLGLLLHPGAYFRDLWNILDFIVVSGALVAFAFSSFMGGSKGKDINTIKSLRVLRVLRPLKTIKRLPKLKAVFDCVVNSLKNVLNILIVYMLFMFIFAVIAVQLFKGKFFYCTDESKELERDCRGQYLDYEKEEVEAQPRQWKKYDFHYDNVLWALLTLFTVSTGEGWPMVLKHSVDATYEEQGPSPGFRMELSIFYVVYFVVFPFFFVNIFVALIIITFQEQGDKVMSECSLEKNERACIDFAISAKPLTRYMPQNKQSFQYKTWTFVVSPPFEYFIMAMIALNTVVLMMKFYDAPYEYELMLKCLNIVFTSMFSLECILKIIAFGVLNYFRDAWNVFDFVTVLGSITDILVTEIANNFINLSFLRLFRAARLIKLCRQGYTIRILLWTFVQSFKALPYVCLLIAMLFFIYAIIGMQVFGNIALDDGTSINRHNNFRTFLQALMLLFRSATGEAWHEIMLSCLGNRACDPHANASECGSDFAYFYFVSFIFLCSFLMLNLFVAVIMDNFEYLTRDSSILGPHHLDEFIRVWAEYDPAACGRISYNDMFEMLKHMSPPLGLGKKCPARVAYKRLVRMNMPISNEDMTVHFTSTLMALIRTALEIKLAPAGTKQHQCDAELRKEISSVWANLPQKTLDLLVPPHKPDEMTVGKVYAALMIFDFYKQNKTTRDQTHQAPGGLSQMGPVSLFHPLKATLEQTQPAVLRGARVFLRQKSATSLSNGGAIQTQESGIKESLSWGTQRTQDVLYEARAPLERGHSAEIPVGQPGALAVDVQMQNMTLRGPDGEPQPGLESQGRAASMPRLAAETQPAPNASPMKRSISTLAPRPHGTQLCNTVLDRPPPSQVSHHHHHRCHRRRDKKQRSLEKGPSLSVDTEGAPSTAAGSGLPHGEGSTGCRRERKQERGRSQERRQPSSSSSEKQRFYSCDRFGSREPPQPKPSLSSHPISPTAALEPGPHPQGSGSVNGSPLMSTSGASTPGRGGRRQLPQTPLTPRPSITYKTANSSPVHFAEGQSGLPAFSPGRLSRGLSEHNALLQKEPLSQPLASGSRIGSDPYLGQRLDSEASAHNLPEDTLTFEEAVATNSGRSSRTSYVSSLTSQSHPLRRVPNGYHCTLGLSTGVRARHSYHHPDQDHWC", "assay": "Displacement of [125I]omega-conotoxin GVIA from rat brain Cav2.2 at 10 uM after 30 mins by scintillation counting"}, "[3]": {"test_system": "Mus musculus", "assay": "Induction hematopoietic stem cell mobilization in C57BL/6 mouse assessed as increase in CXCR4+ cells in blood at 35 mg/kg, sc measured after 2 hrs by APC-conjugated anti-CXCR4-staining based flow cytometry relative to vehicle control", "assay_type": "functional", "method_in_brief": "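Male C57BL/6 mice, 8–10 weeks old, received SC doses escalating through 1, 6, 20, 35 and 50 mg/kg. Blood was drawn 2 h after dosing and labelled with APC-conjugated anti-CXCR4 (clone 2B11). CXCR4⁺ cells were counted by flow cytometry, at least 60,000 events per point. Mean ± SEM, n = 3 per group, t test against vehicle.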"}, "[4]": {"biological_target": "Muscarinic acetylcholine receptor M2 (Homo sapiens) (UniProt P08172)", "sequence (P08172 whole entry)": "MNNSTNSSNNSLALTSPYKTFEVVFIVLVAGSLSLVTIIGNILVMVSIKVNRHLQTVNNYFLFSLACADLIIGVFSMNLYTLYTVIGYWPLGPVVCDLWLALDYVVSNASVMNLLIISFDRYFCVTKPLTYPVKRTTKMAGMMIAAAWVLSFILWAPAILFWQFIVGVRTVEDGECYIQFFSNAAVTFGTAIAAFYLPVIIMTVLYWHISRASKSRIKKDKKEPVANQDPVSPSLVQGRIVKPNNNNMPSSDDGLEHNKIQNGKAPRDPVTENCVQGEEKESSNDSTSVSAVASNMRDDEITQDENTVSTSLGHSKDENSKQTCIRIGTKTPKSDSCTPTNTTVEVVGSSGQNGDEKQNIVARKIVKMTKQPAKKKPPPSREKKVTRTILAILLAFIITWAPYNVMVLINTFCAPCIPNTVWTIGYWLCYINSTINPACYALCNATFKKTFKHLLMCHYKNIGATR", "assay": "Displacement of [3H]AF-DX 384 from recombinant human Muscarinic M2 receptor at 10 uM after 60 mins by scintillation counting"}, "[5]": {"biological_target": "Voltage-gated inwardly rectifying potassium channel KCNH2 (Homo sapiens, UniProt Q12809)", "sequence (Q12809 whole entry)": "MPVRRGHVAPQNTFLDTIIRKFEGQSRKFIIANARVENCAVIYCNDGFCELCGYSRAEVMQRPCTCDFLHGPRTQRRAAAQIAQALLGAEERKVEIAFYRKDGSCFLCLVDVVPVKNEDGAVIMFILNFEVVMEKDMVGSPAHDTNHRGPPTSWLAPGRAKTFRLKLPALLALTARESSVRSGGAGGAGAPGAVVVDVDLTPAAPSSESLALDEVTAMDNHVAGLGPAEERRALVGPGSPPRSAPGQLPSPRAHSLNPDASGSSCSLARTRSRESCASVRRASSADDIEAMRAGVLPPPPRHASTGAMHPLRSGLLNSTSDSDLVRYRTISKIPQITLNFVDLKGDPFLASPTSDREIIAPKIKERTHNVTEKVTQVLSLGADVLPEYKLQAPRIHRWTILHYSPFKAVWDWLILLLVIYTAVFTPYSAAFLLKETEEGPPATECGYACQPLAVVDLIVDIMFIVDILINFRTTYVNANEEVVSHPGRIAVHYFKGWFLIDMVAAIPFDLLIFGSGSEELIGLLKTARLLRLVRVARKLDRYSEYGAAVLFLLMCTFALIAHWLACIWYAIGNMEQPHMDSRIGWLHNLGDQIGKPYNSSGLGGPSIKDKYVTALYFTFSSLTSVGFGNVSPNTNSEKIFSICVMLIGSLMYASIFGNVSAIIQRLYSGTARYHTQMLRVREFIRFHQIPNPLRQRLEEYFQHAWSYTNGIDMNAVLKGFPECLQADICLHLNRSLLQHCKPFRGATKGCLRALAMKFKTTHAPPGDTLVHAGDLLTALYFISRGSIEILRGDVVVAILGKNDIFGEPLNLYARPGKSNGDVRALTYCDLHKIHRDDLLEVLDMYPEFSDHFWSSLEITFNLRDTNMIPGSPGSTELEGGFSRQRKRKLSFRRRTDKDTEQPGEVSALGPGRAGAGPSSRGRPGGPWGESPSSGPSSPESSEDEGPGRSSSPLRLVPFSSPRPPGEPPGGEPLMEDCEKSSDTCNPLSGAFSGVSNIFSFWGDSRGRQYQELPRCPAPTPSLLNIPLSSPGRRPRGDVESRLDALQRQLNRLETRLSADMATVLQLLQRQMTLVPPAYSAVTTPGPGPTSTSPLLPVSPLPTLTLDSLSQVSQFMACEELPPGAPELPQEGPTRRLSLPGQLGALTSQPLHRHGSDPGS", "assay": "Inhibition of human ERG expressed in CHO cells up to 100 uM by automated patch-clamp assay", "assay_type": "cell-based", "method_in_brief": "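hERG liability examined by patch-clamp at concentrations up to 100 μM.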"}, "[6]": {"biological_target": "C-X-C chemokine receptor type 2 (Homo sapiens) (UniProt P25025)", "sequence (P25025 whole entry)": "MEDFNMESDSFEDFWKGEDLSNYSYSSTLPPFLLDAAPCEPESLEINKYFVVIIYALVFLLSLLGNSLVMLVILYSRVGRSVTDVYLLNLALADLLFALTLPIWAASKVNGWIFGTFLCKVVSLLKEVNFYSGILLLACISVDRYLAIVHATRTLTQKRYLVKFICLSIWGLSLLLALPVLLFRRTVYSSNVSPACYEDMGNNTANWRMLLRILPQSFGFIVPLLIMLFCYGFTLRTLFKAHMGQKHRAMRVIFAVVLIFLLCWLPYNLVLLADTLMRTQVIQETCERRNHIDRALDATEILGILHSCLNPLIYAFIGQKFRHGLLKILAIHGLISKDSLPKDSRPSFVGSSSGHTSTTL", "assay": "Antagonist activity at human CXCR2 expressed in CHOK1 cells assessed as inhibition of interleukin-8-induced cAMP accumulation at 10 uM preincubated for 30 mins followed agonist addition measured after 30 to 60 mins", "assay_type": "functional, cell-based", "method_in_brief": "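GPCR cAMP assay with a single test concentration of 10 μM; result expressed as percentage inhibition for each chemokine receptor.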"}}, "data": [{"compound": "Cc1cc(NC2CCN(C(=O)CCNCC(=O)O)CC2)nc(NCc2cn(CCCNCCCNC3CCCCC3)nn2)n1", "values": [{"measurement": "MTD", "setting": "[1]", "value": 75, "unit": "mg/kg"}, {"measurement": "inhibition", "setting": "[2]", "value": 73, "unit": "%"}, {"measurement": "fold change (FC)", "setting": "[3]", "value": 3}, {"measurement": "inhibition", "setting": "[4]", "value": 70, "unit": "%"}, {"measurement": "inhibition (INH)", "setting": "[5]", "value": "Not Active"}, {"measurement": "Efficacy", "setting": "[6]", "value": 0.5, "unit": "%"}]}]}
